SENP6 inh – inhibitors of human SENP6 protease; Q9GZR1; Recombinant SENP6 catalytic domain, aminoluciferin luminescence; inhibition, % at 10 µM; actives 1.8% (n = 330,000);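 active = inhibition above about 50% at the single tested dose, limit read from the data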
Target sequence (Q9GZR1 628-1112 limits assumed): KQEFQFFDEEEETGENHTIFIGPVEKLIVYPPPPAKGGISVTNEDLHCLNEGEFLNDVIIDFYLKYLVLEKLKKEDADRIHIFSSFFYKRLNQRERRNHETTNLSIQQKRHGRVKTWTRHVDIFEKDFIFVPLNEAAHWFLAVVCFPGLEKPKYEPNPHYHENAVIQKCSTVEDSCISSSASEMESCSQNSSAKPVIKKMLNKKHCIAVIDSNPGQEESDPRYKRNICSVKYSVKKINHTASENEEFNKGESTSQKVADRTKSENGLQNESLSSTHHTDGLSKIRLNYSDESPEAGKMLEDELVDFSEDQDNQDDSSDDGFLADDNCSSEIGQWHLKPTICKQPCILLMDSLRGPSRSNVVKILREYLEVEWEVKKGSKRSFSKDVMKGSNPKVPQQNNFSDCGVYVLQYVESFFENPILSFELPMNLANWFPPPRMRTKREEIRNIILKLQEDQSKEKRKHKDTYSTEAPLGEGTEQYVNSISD
SENP1 FRET inh – SENP1 (human) catalytic domain inhibition. actives 0.21% (n = 360,000). inhibition, % at 10 µM. recombinant SENP1 catalytic domain, CyPet-SUMO1-YPet FRET cleavage. Q9P0U3;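 active = inhibition at least 30% at 10 µM, raw YFP signal under a set limit, fluorescence ratio 0.5 to 1.5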
Target sequence (Q9P0U3 419-644 limits assumed): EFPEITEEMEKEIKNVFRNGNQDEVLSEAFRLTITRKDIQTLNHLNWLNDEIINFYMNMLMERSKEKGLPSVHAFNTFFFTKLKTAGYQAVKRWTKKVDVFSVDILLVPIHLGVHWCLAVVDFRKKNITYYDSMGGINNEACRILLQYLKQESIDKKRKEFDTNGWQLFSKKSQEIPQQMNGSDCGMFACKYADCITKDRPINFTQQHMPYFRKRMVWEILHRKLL
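Assay system: hSENP1 catalytic domain, recombinant. Amount: SENP1 enzyme, 20 pM final. Schedule: 50 min reaction, RT, dark. Technique: FRET, CFP and YFP emission. Control set: no-enzyme wells low, DMSO-plus-enzyme wells high control.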
SENP8 block-1 – inhibitors of human SENP8 protease; Q96LD8; purified SENP8, Z-RLRGG-aminoluciferin cleavage, luminescence; inhibition, % at 10 µM; actives 1.2% (n = 330,000); AID 2540; in the data active = inhibition above about 50%
SENP7 block – inhibitors of human SENP7 protease. inhibition, % at 5 µM. actives 1.5% (n = 330,000). recombinant SENP7, Z-RLRGG-aminoluciferin luminescence, 40 min;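 active = inhibition above about 50% at the single test dose, limit read from the data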
SENP8 block-2 – inhibitors of human SENP8 protease. AID 602440. actives 0.64% (n = 360,000). recombinant SENP8, Nedd8 substrate fluorescence. inhibition, % at 20 µM. Q96LD8; in the data active = inhibition mostly above about 40%, no sharp cut-off; inactive = mostly below about 27%
Platelet DG rel – platelet dense granule release activity; inhibition, %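 (compounds screened at 7.5 µM in platelet-rich plasma)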; human platelet-rich plasma, SFLLRN dense granule ATP release, luminescence; AID 1663; actives 0.22% (n = 300,000);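 active = mean replicate score, as percent of positive control, at or above 50; inconclusive = mean below 50 but at least one replicate at or above 50; inactive = mean and every replicate below 50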
Of the large screens only hits and unclear results are named; the others gave an inactive call. An excerpt weighted towards active compounds, which were near 2.6% of everything screened.

Oc1c(Br)cc(Br)cc1C=Nc1cccc2ncccc12	SENP6 inh 72, SENP8 block-1 50
Cc1cc2nc(-c3ccc(SCC(=O)NC(C)C)nc3)[nH]c2cc1C	none (no result: SENP1 FRET inh, SENP8 block-2)
CCN(CC(=O)Nc1ccc2c(c1)OCCO2)C(=O)c1ccc(C)c(S(=O)(=O)N2CCOCC2)c1	none
CCN(C(=O)COC(=O)/C=C/c1ccc(OC)c(OC)c1)c1c(N)n(Cc2ccccc2)c(=O)[nH]c1=O	none (no result: SENP6 inh, SENP8 block-1, SENP7 block, Platelet DG rel)
CSCCCN1CCCC(CO)(Cc2ccccc2F)C1 (stereo unspecified)	none
CC(N=Cc1cccc(O)c1O)c1ccccc1 (stereo unspecified)	SENP8 block-2 81
N=C(N)c1ccc(/C=C/c2ccc(C(=N)N)cc2O)cc1	SENP1 FRET inh 55.0
COc1ccc(NC(=O)CSc2nnc(N)s2)cc1S(=O)(=O)N1CCCCC1	none (no result: Platelet DG rel)
c1ccc(-c2cnc(-c3cccnc3)o2)cc1	none (no result: Platelet DG rel)
Cc1ccccc1NC1=C/C(=N\S(=O)(=O)c2ccc(C(=O)O)cc2)c2ccccc2C1=O	SENP6 inh 94, SENP8 block-1 95, SENP7 block 69, SENP8 block-2 88
COc1cc(N=Nc2ccc(C)cc2S(N)(=O)=O)c(C)cc1N	SENP8 block-2 49.1 (no result: SENP6 inh, SENP8 block-1, SENP7 block, Platelet DG rel)
Nc1c(C(=O)NCC2CCCO2)c2nc3ccccc3nc2n1/N=C/c1ccncc1 (stereo unspecified)	none (no result: SENP6 inh, SENP8 block-1, SENP7 block, Platelet DG rel)
Cc1nn(C(C)(C)C)c(C)c1/C=N/OC(=O)Nc1ccc(Cl)c(Cl)c1	SENP6 inh 59
Clc1ccc(-c2nnc(-c3cccnc3)o2)cc1	none
CC1(C)Nc2ccc(O)cc2-c2c1ssc2=S	SENP8 block-2 67
CC1(CCC(=O)N2CCCC(Nc3ccc(F)cc3)C2)CC1 (stereo unspecified)	none
COc1ccc(CC(=O)Nc2ccc(S(=O)(=O)N3CCN(C)CC3)cc2)cc1	none (no result: Platelet DG rel)
Cc1nc2c(nc1C)C(=O)c1ccccc1C2=O	SENP8 block-2 65 (no result: SENP6 inh, SENP8 block-1, SENP7 block, Platelet DG rel)
CC1=NN(c2ccc(Cl)cc2)C(=O)C1	none
Nc1ccc(Oc2ncccn2)cc1	SENP8 block-2 82
CC1=NN(c2ccccc2)C(=O)/C1=C\c1cc(C)n(-c2cccnc2)c1C	SENP8 block-2 42
O=C(O)CC(C(=O)O)N1C(=O)/C(=C/C=C/c2ccco2)SC1=S (stereo unspecified)	SENP1 FRET inh 41.5
Cc1nc2ccccc2c(=O)n1/N=C/c1ccc(O)cc1O	none
Cc1ccccc1CSCC(=O)N/N=C/c1cccs1	SENP8 block-2 43 (no result: Platelet DG rel)
O=C1CSC(=S)N1/N=C/c1ccc(O)c(O)c1O	SENP8 block-2 53
COc1ccc(/C=C2/C(=O)N(c3nc4ccccc4s3)N=C2CSc2ccc(Cl)cc2)cc1	SENP8 block-2 40
O=C(CCNC(=O)c1ccccc1Cl)Nc1cccc(S(=O)(=O)N2CCCC2)c1	none (no result: Platelet DG rel)
CCc1ccc(S(=O)(=O)Nc2ccncc2)cc1	none
CCCN1C(=O)/C(=C/C=C2\N(CC)c3ccccc3C2(C)C)SC1=S	SENP8 block-2 44
COc1ccc2oc(C(=O)OC(C)C(=O)N3C(C)CCCC3C)c(C)c2c1 (stereo unspecified)	none (no result: Platelet DG rel)
O=C(Oc1ccc[nH]c1=O)c1cc([N+](=O)[O-])cc([N+](=O)[O-])c1	SENP6 inh 88.2, SENP8 block-1 65.9
Cc1ccc(S(=O)(=O)Nc2ccc3cc([N+](=O)[O-])ccc3c2[N+](=O)[O-])cc1	SENP1 FRET inh 53 (no result: SENP6 inh, SENP8 block-1, SENP7 block, Platelet DG rel)
O=c1oc2ccccc2n1CCn1c2ccccc2c2nc3ccccc3nc21	none
CCc1ccc2c(c1)c(N=NC1=NC(=O)CS1)c(O)n2C	SENP8 block-2 40.1
CC1=NN(c2ccccc2)C(=O)/C1=C\c1cc(C)n(-c2ccccc2)c1C	SENP8 block-2 46
Cc1ccc(OC(=O)c2cccc([N+](=O)[O-])c2)c(-n2nc3ccccc3n2)c1	SENP6 inh 93.0, SENP8 block-1 86.7, SENP7 block 90.0
CSc1ccc(S(=O)(=O)NCC(=O)OCC(=O)N(C)C2CCCCC2)cc1[N+](=O)[O-]	none
O=C(C1CCCCC1)N1CCN(c2ccnc3cc(Cl)ccc23)CC1	none
Oc1ccccc1C=NCCN=Cc1ccccc1O	none
O=C1CC(Sc2ncccc2C(=O)O)C(=O)N1 (stereo unspecified)	none
CCCn1cc(CN2CCC(n3nccc3NC(=O)c3ccccc3)CC2)c(C)n1	none
COc1ccc(OC)c(CNc2ccc3c(c2)nc(C)n3C)c1	none
CNC(=O)C[C@@H]1C(=O)N(c2ccc(Br)cc2)CC1(C)C	none (no result: SENP6 inh, SENP8 block-1, SENP7 block, Platelet DG rel)
COc1ccc(NC(=O)CCS(=O)(=O)c2ccc3nc(C)sc3c2)cc1OC	Platelet DG rel 74.4
CCOc1ccc(NC(=O)Nc2ccccc2SC)cc1	SENP6 inh 98, SENP8 block-1 95, SENP7 block 99
OCC1OC(n2cnc3c(NCCc4ccccc4)ncnc32)C(O)C1O (stereo unspecified)	Platelet DG rel 70
COc1ccc(CN=Cc2[nH]c3ccc(Br)c(Cl)c3c2O)cc1	SENP8 block-2 49
CC(=O)NC1=C(Nc2ccc(N(C)C)cc2)C(=O)c2ccccc2C1=O	SENP8 block-2 44
CCOC(=O)C1CCN(C(=O)c2c(C)oc3c2C(=O)c2ccccc2C3=O)CC1	SENP8 block-2 60
CCOC(=O)c1n[nH]n(-c2cc(Cl)cc(Cl)c2)c1=O	none
CCNC(=O)c1ccc2c(c1)C1C3CCC(C3)C1C(c1ccccc1)N2 (stereo unspecified)	none
O=C(Nc1cccc(Oc2c(F)c(F)c(F)c(F)c2F)c1)N1C[C@@H]2C[C@@H](C1)c1cccc(=O)n1C2	none
CCN(CCCNc1cc2c(c(N)c1S(=O)(=O)O)C(=O)c1ccccc1C2=O)c1ccccc1	SENP8 block-2 57 (no result: SENP6 inh, SENP8 block-1, SENP7 block, Platelet DG rel)
O=C1NCCCN1C1OC(CO)C(O)C1O (stereo unspecified)	none (no result: SENP6 inh, SENP8 block-1, SENP7 block, Platelet DG rel)
CCC(C(=O)NCc1ccccc1)n1c(-c2cccs2)nc2ccccc21 (stereo unspecified)	none (no result: SENP6 inh, SENP8 block-1, SENP7 block, Platelet DG rel)
O=C1/C(=N\S(=O)(=O)c2cccs2)C([n+]2cccc(Cc3ccccc3)c2)=C([O-])c2ccccc21	SENP8 block-2 77
O=C(N/N=C/C(Br)=C/c1ccccc1)c1cccs1	SENP6 inh 62, SENP8 block-1 51
Cc1cc(NC(=S)N(Cc2ccc(Br)cc2)Cc2ccc(C(=O)O)cc2)ccc1Cl	none
CCn1c2ccccc2c2cc(NC(=O)CSc3nnc(-c4cccc(Cl)c4)o3)ccc21	Platelet DG rel 61.1
CCCC(=O)Nc1cccc(NC(=O)c2ccccc2Br)c1	Platelet DG rel 85.6
COc1ccc2nc(-c3ccco3)c(-c3ccco3)nc2c1	none
Cc1csc(NC(=O)/C=C/c2ccc3c(c2)OCO3)n1	SENP6 inh 77.0, SENP7 block 61.3
O=C(Cc1ccccc1)N/N=C/c1cccs1	none

Screening results as filed in PubChem.
